Drawing on ChEMBL document CHEMBL5365545, “Synthesis and Optimization of 1-Substituted Imidazo[4,5-c]quinoline TLR7 Agonists” (ACS Med Chem Lett, 2023), this text covers Papp, EC50 and Activity for 24 compounds.

A short description of data set [1]: Apparent permeability of the compound at 200 uM incubated for 5 hrs by PAMPA assay. It counts as ADME. An outline of the steps:
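PAMPA using an artificial lipid/oil/lipid trilayer membrane separating donor and acceptor wells. Compound was quantified by absorbance at 280 nm, or at 320 nm for some compounds. Runs were in triplicate, and the reported values are averages of three experiments.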
For orientation: The PAMPA barrier holds no transporters, so it reflects passive diffusion.

A further data set addresses T1, Toll-like receptor 7 (Homo sapiens, UniProt Q9NYK1).
T1 sequence (Q9NYK1 whole entry): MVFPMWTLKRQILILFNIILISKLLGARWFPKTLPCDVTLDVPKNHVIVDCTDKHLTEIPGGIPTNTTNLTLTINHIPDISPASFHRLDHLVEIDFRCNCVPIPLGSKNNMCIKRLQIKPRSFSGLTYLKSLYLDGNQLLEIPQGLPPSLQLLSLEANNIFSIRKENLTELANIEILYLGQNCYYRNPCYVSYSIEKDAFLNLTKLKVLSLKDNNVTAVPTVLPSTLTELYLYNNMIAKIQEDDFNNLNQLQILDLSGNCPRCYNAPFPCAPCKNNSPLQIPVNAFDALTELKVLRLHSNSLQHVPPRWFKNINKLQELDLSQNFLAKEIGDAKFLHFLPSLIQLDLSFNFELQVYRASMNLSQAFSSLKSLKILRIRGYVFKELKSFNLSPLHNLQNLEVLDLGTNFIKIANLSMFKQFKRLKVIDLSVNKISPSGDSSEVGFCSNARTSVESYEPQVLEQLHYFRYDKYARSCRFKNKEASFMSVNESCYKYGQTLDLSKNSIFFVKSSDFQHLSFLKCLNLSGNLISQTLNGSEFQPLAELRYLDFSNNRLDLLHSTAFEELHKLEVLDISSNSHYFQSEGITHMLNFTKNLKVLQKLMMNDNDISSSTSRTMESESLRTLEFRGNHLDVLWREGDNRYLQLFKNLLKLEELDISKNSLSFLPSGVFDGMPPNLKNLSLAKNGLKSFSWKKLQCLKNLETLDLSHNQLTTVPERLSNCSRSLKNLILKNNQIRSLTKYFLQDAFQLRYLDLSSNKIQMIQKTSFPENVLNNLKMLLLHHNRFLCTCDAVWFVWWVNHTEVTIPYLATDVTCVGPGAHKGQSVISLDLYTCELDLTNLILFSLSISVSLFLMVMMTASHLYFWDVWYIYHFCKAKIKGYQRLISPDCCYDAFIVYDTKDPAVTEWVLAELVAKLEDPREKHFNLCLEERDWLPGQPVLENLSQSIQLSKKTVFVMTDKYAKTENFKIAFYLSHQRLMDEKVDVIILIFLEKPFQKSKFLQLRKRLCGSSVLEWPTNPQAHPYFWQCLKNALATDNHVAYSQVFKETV
In words: Agonist activity at TLR7 in human Ramos-blue cells assessed as increase in NFkappaB activation incubated for 72 hrs by quanti-blue/SEAP reporter gene based assay. The format is cell-based. Background: In a reporter assay the amount or activity of a reporter protein is the signal.

Data set [2] has as its target T2, Toll-like receptor 8 (Homo sapiens) (UniProt Q9NR97).
T2 sequence (whole entry): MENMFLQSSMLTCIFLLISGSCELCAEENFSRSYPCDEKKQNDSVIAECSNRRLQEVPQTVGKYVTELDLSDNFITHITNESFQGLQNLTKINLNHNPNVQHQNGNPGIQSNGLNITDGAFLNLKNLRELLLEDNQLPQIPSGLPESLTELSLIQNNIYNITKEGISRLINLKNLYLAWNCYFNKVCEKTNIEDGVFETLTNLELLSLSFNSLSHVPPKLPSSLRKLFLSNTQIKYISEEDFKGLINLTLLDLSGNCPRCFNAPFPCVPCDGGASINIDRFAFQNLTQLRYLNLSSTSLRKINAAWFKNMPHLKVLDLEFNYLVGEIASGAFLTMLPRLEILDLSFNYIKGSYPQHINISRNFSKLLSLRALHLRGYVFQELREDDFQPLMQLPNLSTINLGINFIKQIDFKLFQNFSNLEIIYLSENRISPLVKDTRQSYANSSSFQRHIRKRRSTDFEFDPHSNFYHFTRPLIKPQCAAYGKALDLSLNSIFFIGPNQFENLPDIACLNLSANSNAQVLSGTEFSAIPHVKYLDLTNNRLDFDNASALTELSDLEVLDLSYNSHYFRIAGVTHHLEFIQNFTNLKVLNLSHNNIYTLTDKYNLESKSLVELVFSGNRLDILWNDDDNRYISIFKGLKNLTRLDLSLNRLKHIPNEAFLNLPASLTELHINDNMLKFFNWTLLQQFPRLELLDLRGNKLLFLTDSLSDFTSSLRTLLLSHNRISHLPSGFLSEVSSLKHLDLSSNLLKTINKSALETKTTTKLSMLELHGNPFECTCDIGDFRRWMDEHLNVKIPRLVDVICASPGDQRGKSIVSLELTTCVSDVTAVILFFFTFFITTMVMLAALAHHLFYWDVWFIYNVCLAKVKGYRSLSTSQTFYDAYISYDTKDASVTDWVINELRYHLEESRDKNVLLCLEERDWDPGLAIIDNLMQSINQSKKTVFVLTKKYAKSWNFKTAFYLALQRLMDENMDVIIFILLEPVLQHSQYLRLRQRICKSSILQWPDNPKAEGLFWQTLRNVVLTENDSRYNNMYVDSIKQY
Nature of the data set: Agonist activity at TLR8 in GM-CSF induced human MDM cells assessed as increase in TNFalpha release at 80 to 2000 nM measured after 6 hrs. The format is cell-based. The note with it: filed as agonist, dose 80-2000 nM.

Data set [3] addresses T2, Toll-like receptor 8 (Homo sapiens). Nature of the data set: Agonist activity at TLR8 in GM-CSF induced human MDM cells assessed as increase in IL-6 release at 80 to 2000 nM measured after 6 hrs. The format is cell-based. The settings on record: filed as agonist, dose 80-2000 nM.

Activity calls are given as the source filed them. The calls are words filed in the database; no cut-off is given here.

On to `CCCCc1nc2c(N)nc3ccccc3c2n1Cc1cccc(O)c1`, for which the Papp at 5 h, 200 µM in data set [1] stood at 0.98 ×10⁻⁶ cm/s. As for `CCCCc1nc2c(N)nc3ccccc3c2n1Cc1ccc(NC(=O)OCC)cc1`, the apparent permeability coefficient (Papp) at 5 h, 200 µM in data set [1] came out at 8.78 ×10⁻⁶ cm/s. As to `CCCCc1nc2c(N)nc3ccccc3c2n1Cc1ccc(OC)cc1`, on Toll-like receptor 7, the EC50 came out at 232 nM. In addition, in data set [1], the Papp at 5 h, 200 µM was found to be 4.01 ×10⁻⁶ cm/s.

Turning to `CCCCc1nc2c(N)nc3ccccc3c2n1Cc1ccc(NC(=O)CCCCCN)cc1`, the Papp at 5 h, 200 µM in data set [1] stood at 0.436 ×10⁻⁶ cm/s.

Take `CCCCc1nc2c(N)nc3ccccc3c2n1Cc1ccc(NC(=O)CN)cc1`: in data set [1], the Papp at 5 h, 200 µM worked out at 0.834 ×10⁻⁶ cm/s. Still for that read-out and setting: next, `CCCCc1nc2c(N)nc3ccccc3c2n1Cc1cccc(OC)c1`: 2.5 ×10⁻⁶ cm/s; `CCOCc1nc2c(N)nc3ccccc3c2n1CC(C)(C)O` [RESIQUIMOD]: 5.3 ×10⁻⁶ cm/s.

With `CCCCc1nc2c(N)nc3ccccc3c2n1Cc1ccc(NC(=O)CCCCCNC(=O)OC(C)(C)C)cc1`, the Papp at 5 h, 200 µM in data set [1] worked out at 1.91 ×10⁻⁶ cm/s. Still for that read-out and setting: under `CCCCc1nc2c(N)nc3ccccc3c2n1Cc1ccc(NC(=O)CCCCNC(=O)OC(C)(C)C)cc1` stands 1.95 ×10⁻⁶ cm/s. Take `CCCCc1nc2c(N)nc3ccccc3c2n1Cc1ccc(NC(C)=O)cc1`: the apparent permeability coefficient (Papp) at 5 h, 200 µM in data set [1] stood at 3.45 ×10⁻⁶ cm/s.

`CCCCOC(=O)Cc1ccc(Cn2c(CCCC)nc3c(N)nc4ccccc4c32)cc1`: the Papp at 5 h, 200 µM in data set [1] was 14.2 ×10⁻⁶ cm/s. On the same count and under the same terms, next, `CCCCc1nc2c(N)nc3ccccc3c2n1Cc1ccc(O)cc1`: 3.06 ×10⁻⁶ cm/s; `CCCCc1nc2c(N)nc3ccccc3c2n1Cc1cccc(NC(=O)OC(C)(C)C)c1`: 1.24 ×10⁻⁶ cm/s. On the same count and under the same terms, under `CCCCC(=O)Nc1ccc(Cn2c(CCCC)nc3c(N)nc4ccccc4c32)cc1` stands 1.59 ×10⁻⁶ cm/s; under `CCCCc1nc2c(N)nc3ccccc3c2n1Cc1ccc(NC(=O)CCN)cc1`, 0.131 ×10⁻⁶ cm/s; under `CCCCc1nc2c(N)nc3ccccc3c2n1Cc1ccc(NC(=O)OC(C)C)cc1`, 5.12 ×10⁻⁶ cm/s. The same measure, in the same setting: next, `CCCCc1nc2c(N)nc3ccccc3c2n1Cc1ccc(NC(=O)CCCCN)cc1`: 0.838 ×10⁻⁶ cm/s.

For the compound `CCCN(CCC)C(=O)C1=Cc2ccc(-c3ccc(C(=O)N4CCCC4)cc3)cc2N=C(N)C1`, the result in data set [2] and in data set [3] was Active. `CCCCc1nc2c(N)nc3ccccc3c2n1Cc1ccc(N)cc1`: the EC50 at Toll-like receptor 7 was determined as 69 nM. In data set [1], the apparent permeability (Papp) at 5 h, 200 µM is 8.51 ×10⁻⁶ cm/s.

For `CCCCc1nc2c(N)nc3ccccc3c2n1Cc1ccc(NC(=O)CCNC(=O)OC(C)(C)C)cc1`, in data set [1], the apparent permeability coefficient (Papp) at 5 h, 200 µM is 0.434 ×10⁻⁶ cm/s. Still for that read-out and setting: next, `CCCCc1nc2c(N)nc3ccccc3c2n1Cc1ccc(NC(=O)CNC(=O)OC(C)(C)C)cc1`: 4.48 ×10⁻⁶ cm/s. In the case of `CCCCc1nc2c(N)nc3ccccc3c2n1Cc1ccc(NC(=O)CCCNC(=O)OC(C)(C)C)cc1`, the apparent permeability coefficient (Papp) at 5 h, 200 µM in data set [1] came out at 1.33 ×10⁻⁶ cm/s.

`CCCCc1nc2c(N)nc3ccccc3c2n1Cc1ccc(NC(=O)CCCN)cc1`: the Papp at 5 h, 200 µM in data set [1] is 0.159 ×10⁻⁶ cm/s. As for `CCCCc1nc2c(N)nc3ccccc3c2n1Cc1cccc(N)c1`, in data set [1], the Papp at 5 h, 200 µM stood at 5.26 ×10⁻⁶ cm/s.

In general, Papp refers to a coefficient for how fast a substance crosses the barrier. As usually defined, the EC50 is the midpoint of the concentration-response curve.
